Consider 19 molecules from ChEMBL document CHEMBL3120063, “Identification of chromomoric acid C-I as an Nrf2 activator in Chromolaena odorata” (J Nat Prod, 2014).

Structures are written as SMILES. The source made the active and inactive calls. No cut-off for these calls is given here.

In data set [1] the target is T1, Nuclear factor erythroid 2-related factor 2 (Homo sapiens) (UniProt Q16236).
T1 sequence (whole entry): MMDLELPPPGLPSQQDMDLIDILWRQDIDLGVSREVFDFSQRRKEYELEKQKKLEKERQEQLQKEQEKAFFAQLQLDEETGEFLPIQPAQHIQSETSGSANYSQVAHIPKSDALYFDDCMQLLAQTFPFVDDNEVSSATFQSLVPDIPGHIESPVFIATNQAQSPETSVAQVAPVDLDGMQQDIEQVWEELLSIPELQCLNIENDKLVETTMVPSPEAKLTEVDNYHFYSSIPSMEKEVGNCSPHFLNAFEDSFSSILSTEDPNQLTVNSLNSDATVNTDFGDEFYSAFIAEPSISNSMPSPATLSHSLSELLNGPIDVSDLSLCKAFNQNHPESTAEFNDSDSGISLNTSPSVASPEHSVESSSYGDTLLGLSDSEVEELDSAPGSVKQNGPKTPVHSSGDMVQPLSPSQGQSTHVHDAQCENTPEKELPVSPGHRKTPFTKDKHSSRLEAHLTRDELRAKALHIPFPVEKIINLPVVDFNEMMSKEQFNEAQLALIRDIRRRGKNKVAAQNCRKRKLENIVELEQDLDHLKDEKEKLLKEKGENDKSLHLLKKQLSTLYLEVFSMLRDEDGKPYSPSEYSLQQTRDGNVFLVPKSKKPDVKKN
The data set can be described thus: Activation of Nrf2 (unknown origin) expressed in CHO-ARE luc cells at 10 to 30 uM after 18 hrs by luciferase reporter gene assay. Type of data set: cell-based. The method, boiled down: (§1)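 CHO-ARE-Luc cells, kept in DMEM with 10% FCS, 2 mM glutamine and 4 μg/mL puromycin, were exposed to test agents for 18 h. 0.1% DMSO served as vehicle and 100 nM CDDO-IM as positive control. Luciferase was normalized to cell count (Cell Tracker Green CMFDA) and expressed as fold of DMSO control. Three independent experiments, means + SD. CD = concentration doubling the vehicle response.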
In general terms: Reporter assays use an easily measured gene product as a stand-in for the process of interest.

Data set [2] has as its target T1, Nuclear factor erythroid 2-related factor 2 (Homo sapiens). Put plainly: Activation of Nrf2 (unknown origin) expressed in CHO-ARE-Luc cells after 18 hrs by luciferase reporter gene assay. Type of data set: cell-based. Put shortly:
as §1

In another data set the test system is HEK293. The data set can be described thus: Inhibition of NF-kappaB (unknown origin) expressed in HEK293 cells co-expressing luc gene at 30 uM after 30 mins by luciferase reporter gene assay. Type of data set: cell-based. The note with it: Homo sapiens. The method, boiled down:
(§2)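 HEK293/NF-κB-luc cells were stained 1 h with 2 μM Cell Tracker Green CMFDA, seeded at 4×10⁴ cells/well overnight, and pretreated 30 min with compound, 0.1% DMSO, or 5 μM parthenolide (positive control). They were then stimulated with 2 ng/mL TNF-α for 4 h and lysed; luminescence (NF-κB) and fluorescence (cell count) were read. n = 3.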

The target in data set [3] is T1, Nuclear factor erythroid 2-related factor 2 (Homo sapiens). The data set can be described thus: Activation of Nrf2 (unknown origin) expressed in CHO-ARE luc cells at 10 uM after 18 hrs by luciferase reporter gene assay. Type of data set: cell-based. Put shortly:
as §1

Data set [4] shares this target. Put plainly: Activation of Nrf2 in human VSMC assessed as induction of HO-1 expression at 3 uM after 18 hrs by immunoblotting analysis. The method, boiled down:
(§3)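 MEF (WT and isogenic Nrf2−/−) or VSMC were seeded at (3–4) × 10⁵ cells/well and treated next day with 0.1% DMSO or compound for 18 h. Total lysates were run on SDS-PAGE and immunoblotted for HO-1, with actin as loading control. HO-1/actin by densitometry relative to vehicle (set at 1). Three independent experiments.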
(In general: A western blot detects proteins with antibodies after separation by electrophoresis.)

For data set [5], the target named is T2, Nuclear factor erythroid 2-related factor 2 (Mus musculus) (UniProt Q60795).
T2 sequence (whole entry): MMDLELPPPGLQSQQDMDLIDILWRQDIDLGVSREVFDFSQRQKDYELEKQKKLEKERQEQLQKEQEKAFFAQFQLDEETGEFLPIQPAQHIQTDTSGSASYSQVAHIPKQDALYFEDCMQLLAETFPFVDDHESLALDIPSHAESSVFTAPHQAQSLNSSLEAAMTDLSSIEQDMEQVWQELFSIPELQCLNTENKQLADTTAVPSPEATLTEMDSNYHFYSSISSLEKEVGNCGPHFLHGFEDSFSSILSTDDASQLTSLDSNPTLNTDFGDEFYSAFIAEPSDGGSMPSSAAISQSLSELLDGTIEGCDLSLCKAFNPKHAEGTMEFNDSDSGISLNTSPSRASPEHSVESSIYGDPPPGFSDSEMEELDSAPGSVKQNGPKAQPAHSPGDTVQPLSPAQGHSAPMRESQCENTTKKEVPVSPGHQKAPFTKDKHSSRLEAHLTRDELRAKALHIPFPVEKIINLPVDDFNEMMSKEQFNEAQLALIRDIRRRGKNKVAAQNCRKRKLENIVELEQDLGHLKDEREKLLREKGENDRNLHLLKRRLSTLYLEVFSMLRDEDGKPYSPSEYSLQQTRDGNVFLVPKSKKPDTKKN
The data set can be described thus: Activation of Nrf2 in mouse Nrf2 deficient embryonic fibroblasts assessed as induction of HO-1expression at 10 uM after 18 hrs by immunoblotting analysis. Put shortly:
as §3

Data set [6] deals with T1, Nuclear factor erythroid 2-related factor 2 (Homo sapiens). Put plainly: Activation of Nrf2 (unknown origin) expressed in CHO-ARE-Luc cells after 18 hrs by luciferase reporter gene assay in presence of GSH. The class given is cell-based. The method, boiled down: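 ARE-luciferase assay in CHO-ARE-Luc cells with the medium supplemented with 2 mM glutathione before compound addition. Luciferase read 18 h later, normalized to cell count and given as fold of 0.1% DMSO control. CDDO-IM 100 nM as positive control. Three independent experiments.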

The target is the same in data set [7]. The data set can be described thus: Activation of Nrf2 (unknown origin) expressed in CHO-ARE luc cells at 5.2 uM after 18 hrs by luciferase reporter gene assay relative to vehicle-treated control. The class given is cell-based. The method, boiled down: as §1
Data set [8] in a line: Inhibition of NF-kappaB (unknown origin) expressed in HEK293 cells co-expressing luc gene after 30 mins by luciferase reporter gene assay. Type of data set: cell-based. The conditions noted are these: Homo sapiens, HEK293, 0.5 h. The method, boiled down: as §2
Data set [9] has as its target T2, Nuclear factor erythroid 2-related factor 2 (Mus musculus). Put plainly: Activation of Nrf2 in wild type mouse embryonic fibroblasts assessed as induction of HO-1expression after 18 hrs by immunoblotting analysis. Put shortly: as §3
Data set [10] concerns VSMC. Put plainly: Antiproliferative activity against human VSMC assessed as inhibition of PDGF-induced cell proliferation at 5 uM incubated for 30 mins prior to PDGF challenge measured after 48 hrs by resazurin-mediated fluorescence assay in presence of protoporphyrin 9. Type of data set: functional. Put shortly:
(§4)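 Quiescent (serum-starved) VSMC were pretreated 30 min with 0.1% DMSO, compound, or 10 μM tin protoporphyrin IX (HO-1 inhibitor) as indicated, then stimulated 48 h with 20 ng/mL PDGF. After a PBS wash, cells were given 10 μg/mL resazurin in serum-free medium for 45 min; resorufin fluorescence read at ex 535/em 590 nm. Three independent experiments.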

Data set [11] relates to VSMC. The data set can be described thus: Antiproliferative activity against human VSMC assessed as inhibition of PDGF-induced cell proliferation at 2 to 5 uM incubated for 30 mins prior to PDGF challenge measured after 48 hrs by resazurin-mediated fluorescence assay. Type of data set: functional. Put shortly:
as §4

Data set [12] in a line: Cytotoxicity against human VSMC at 2 to 5 uM after 48 hrs by LDH assay. Put shortly:
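Quiescent VSMC were treated with compound for 48 h. LDH release, measured with a nonradioactive CytoTox kit, was taken as readout of membrane integrity. Three independent experiments, 0.1% DMSO vehicle.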

Take `COc1cc(O)c2c(=O)c(O)c(-c3ccc(OC)c(O)c3)oc2c1`: the result in data set [1] was inactive.
For the molecule `COc1ccc([C@@H]2CC(=O)c3c(cc(O)c(OC)c3O)O2)cc1O`, the outcome in data set [1] was inactive.
Turning to `CCCCC/C=C/C=C1/C(=O)C=C[C@@H]1C/C=C\CCCC(=O)O`, in [2], the Activity entry is “Dose-dependent effect”.
Take `COc1ccc(-c2oc3cc(O)cc(O)c3c(=O)c2O)cc1`: the result in data set [1] was inactive.
As for `CC/C=C\C=C1/C(=O)C=C[C@@H]1CCCCCCCC(=O)O`, the inhibition entry in the data set on HEK293 is “Active”.
Regarding `COc1ccc(-c2cc(=O)c3c(O)cc(O)cc3o2)cc1`, the result in data set [1] was inactive.
On the same count and under the same terms, the value for `O=C1C[C@@H](c2ccc(O)cc2)Oc2cc(O)cc(O)c21` was “inactive”; that for `COc1ccc(-c2cc(=O)c3c(O)c(OC)c(OC)cc3o2)cc1` was “inactive”.
Still for that read-out and setting: the value for `COc1ccc(-c2cc(=O)c3c(O)c(OC)c(O)cc3o2)cc1` was “inactive”; that for `COc1ccc([C@@H]2CC(=O)c3c(O)cc(O)cc3O2)cc1O` was “inactive”.
On to `CC/C=C\C[C@H]1C(=O)C=C[C@@H]1CCCCCCCC(=O)O`, for which the inhibition entry in the data set with HEK293 is “Active”.
Turning to `CC/C=C\C=C1\C(=O)C=C[C@@H]1CCCCCCCC(=O)O`, the result in data set [3], in data set [4] and in data set [5] was Active. The result (in data set [6]; in the data set on VSMC [10]) was inactive. The molecule also yielded a fold change (FC) in [7] of 2. Moreover, the IC50 in [8] was determined as 6.9 µM. Further, the results for the Activity entry in data set [9] and in data set [12] were “Dose-dependent effect” and “Non-toxic”, respectively. Besides, the inhibition entry with VSMC [11] was “Active”.
Consider `COc1ccc(-c2cc(=O)c3c(OC)c(OC)c(OC)cc3o2)cc1`, for which the outcome in [1] was inactive.
Take `CC/C=C\CC1C(=O)C=C/C1=C\CCCCCCC(=O)O` (stereo not drawn): the inhibition entry in the data set with HEK293 is “Active”.
As to `CC/C=C\CC1C(=O)C=C/C1=C/CCCCCCC(=O)O` (stereo not drawn), the inhibition entry in the data set with HEK293 was “Active”.
With `O=c1c(O)c(-c2ccc(O)cc2)oc2cc(O)cc(O)c12`, the result in data set [1] was inactive.
The same measure, in the same setting: the value for `COc1ccc(-c2oc3cc(O)c(OC)c(O)c3c(=O)c2O)cc1` was “inactive”.
With `COc1cc(O)c2c(c1)O[C@H](c1ccc(O)cc1)[C@@H](O)C2=O`, the result in [1] was inactive.
The same measure, in the same setting: the value for `COc1ccc([C@@H]2CC(=O)c3c(cc(OC)c(OC)c3O)O2)cc1OC` was “inactive”.

The IC50 is the point on the concentration scale where inhibition reaches its midpoint.
